Laboratory results reported in ChEMBL document CHEMBL3758120, “Synthesis and Mechanism Studies of 1,3-Benzoazolyl Substituted Pyrrolo[2,3-b]pyrazine Derivatives as Nonintercalative Topoisomerase II Catalytic Inhibitors” (J Med Chem, 2016).
Activity calls are given as the source filed them. No cut-off for these calls is given here.

Legend:
A549 = assay: Antiproliferative activity against human A549 cells after 48 hrs by MTT assay; assay type: functional, cell-based; conditions: A549, 48 h
Outline: (§1)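 Cells seeded at 5000 per well and left overnight, then exposed to increasing concentrations (0-50 μM) for 48 h. […] HL-60/MX2 is a mitoxantrone-selected HL-60 derivative with reduced Topo IIα/β.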

[1] = target: T1, DNA topoisomerase 2-alpha (Homo sapiens, UniProt P11388); assay: Inhibition of purified human topoisomerase 2-mediated relaxation of supercoiled pBR322 DNA at 20 uM incubated for 30 mins by agarose gel electrophoresis
T1 sequence (P11388 whole entry): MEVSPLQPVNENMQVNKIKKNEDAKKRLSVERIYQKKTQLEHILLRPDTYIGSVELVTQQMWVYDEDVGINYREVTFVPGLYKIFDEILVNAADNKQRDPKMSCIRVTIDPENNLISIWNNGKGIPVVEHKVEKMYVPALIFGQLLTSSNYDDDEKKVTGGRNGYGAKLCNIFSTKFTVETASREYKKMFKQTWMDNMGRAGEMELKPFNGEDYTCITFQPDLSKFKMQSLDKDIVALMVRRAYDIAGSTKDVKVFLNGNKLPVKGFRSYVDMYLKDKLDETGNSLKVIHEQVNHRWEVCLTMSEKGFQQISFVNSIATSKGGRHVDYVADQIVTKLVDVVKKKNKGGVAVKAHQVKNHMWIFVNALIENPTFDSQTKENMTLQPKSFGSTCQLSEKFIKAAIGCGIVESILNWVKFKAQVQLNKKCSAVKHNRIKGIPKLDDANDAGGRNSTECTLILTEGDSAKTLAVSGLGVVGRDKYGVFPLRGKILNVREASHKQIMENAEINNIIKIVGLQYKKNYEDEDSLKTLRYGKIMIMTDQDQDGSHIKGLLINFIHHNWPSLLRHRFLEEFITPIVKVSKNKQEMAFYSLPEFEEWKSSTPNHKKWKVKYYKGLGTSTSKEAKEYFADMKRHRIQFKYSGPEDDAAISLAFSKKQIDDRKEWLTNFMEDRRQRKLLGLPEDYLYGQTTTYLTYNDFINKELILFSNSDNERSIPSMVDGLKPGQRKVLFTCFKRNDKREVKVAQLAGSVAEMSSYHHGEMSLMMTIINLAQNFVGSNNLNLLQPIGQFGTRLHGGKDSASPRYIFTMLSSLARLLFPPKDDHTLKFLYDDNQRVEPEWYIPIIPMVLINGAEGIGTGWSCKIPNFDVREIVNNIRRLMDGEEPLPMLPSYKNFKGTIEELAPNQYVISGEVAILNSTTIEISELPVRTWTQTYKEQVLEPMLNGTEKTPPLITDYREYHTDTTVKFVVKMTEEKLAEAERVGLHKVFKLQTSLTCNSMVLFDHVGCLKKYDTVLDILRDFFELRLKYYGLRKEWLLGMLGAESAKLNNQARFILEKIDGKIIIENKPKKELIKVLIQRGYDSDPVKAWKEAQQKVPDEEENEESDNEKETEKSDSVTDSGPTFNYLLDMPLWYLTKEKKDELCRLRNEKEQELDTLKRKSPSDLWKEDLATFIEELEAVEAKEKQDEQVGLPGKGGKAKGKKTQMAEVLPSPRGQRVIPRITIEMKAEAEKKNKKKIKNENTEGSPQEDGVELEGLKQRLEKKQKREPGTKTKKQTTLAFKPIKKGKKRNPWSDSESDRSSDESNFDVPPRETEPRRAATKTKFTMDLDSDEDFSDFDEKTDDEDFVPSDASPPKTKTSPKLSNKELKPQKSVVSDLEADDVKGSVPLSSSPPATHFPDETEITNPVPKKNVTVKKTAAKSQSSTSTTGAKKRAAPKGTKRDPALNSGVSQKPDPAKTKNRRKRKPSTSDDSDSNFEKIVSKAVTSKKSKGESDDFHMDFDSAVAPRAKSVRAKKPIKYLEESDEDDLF
Outline: (§2)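 Reactions contained 0.2 μg supercoiled pBR322 in 50 mM Tris-HCl pH 8.0, 150 mM NaCl, 10 mM MgCl2, 0.5 mM DTT, 30 μg/ml BSA, normally 2 mM ATP (1, 2 or 4 mM in ATP-competition runs). Started with 1 U human Topo II, 30 min at 37 °C, stopped with sarcosyl buffer, run on 1% agarose 1.5 h at 75 V, gel-stained and imaged under UV.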

Raji = assay: Antiproliferative activity against human Raji cells after 48 hrs by MTT assay; assay type: functional, cell-based; outline: as §1
HL-60 = assay: Resistance index, ratio of IC50 for human HL60/MX2 cells to IC50 for HL60 cells; assay type: functional
Outline: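 Resistance index calculated as MTT-derived IC50 (48 h exposure, 0-50 μM, A570 readout) in HL-60/MX2 divided by IC50 in parental HL-60.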

[2] = Antiproliferative activity against human MDA-MB-201 cells after 48 hrs by MTT assay; assay type: functional, cell-based; outline: as §1
HEK293 = assay: Cytotoxicity against HEK293 cells after 48 hrs by MTT assay; assay type: cell-based; conditions: Homo sapiens, HEK293, 48 h
K562 = assay: Antiproliferative activity against human K562 cells after 48 hrs by MTT assay; assay type: functional, cell-based; conditions: K562, 48 h; outline: as §1
[3] = Antiproliferative activity against human HL60/MX2 cells after 48 hrs by MTT assay; assay type: functional, cell-based; conditions: HL60/MX2, 48 h; outline: as §1
[4] = Antiproliferative activity against human HL60 cells after 48 hrs by MTT assay; assay type: functional, cell-based; conditions: HL-60, 48 h; outline: as §1
HeLa = assay: Antiproliferative activity against human HeLa cells after 48 hrs by MTT assay; assay type: functional, cell-based; outline: as §1
[5] = target: T2, DNA topoisomerase 1 (Homo sapiens) (UniProt P11387); assay: Inhibition of recombinant human topoisomerase 1-mediated relaxation of supercoiled pBR322 DNA at 50 uM incubated for 30 mins by agarose gel electrophoresis
T2 sequence (whole entry): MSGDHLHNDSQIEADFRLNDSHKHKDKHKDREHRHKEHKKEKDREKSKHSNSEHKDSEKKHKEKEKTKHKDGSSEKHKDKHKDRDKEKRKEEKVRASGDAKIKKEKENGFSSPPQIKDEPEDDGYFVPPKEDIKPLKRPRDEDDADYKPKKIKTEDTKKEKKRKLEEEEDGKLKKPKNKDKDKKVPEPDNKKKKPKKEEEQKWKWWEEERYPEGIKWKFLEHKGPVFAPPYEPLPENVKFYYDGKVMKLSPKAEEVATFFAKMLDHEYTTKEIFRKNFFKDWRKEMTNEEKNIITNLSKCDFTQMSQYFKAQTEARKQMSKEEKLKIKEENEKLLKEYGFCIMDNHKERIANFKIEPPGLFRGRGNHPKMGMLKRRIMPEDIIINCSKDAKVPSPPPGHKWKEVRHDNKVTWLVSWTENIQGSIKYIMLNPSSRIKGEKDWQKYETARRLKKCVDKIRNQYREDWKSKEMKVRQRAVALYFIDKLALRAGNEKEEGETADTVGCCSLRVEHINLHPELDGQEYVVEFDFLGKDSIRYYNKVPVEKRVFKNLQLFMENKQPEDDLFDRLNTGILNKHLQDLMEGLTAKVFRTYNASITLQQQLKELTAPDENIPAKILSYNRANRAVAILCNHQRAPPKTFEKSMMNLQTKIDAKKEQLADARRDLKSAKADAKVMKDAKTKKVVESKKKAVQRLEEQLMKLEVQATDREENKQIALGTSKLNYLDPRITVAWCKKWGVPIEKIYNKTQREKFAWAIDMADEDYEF
Outline: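 Supercoiled pBR322 relaxed by Topo I with compound, incubated 30 min at 37 °C, stopped with 1% SDS dye, run on 1% agarose 1 h at 90 V in TAE, stained and imaged under UV; camptothecin as reference.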

[6] = target: T1, DNA topoisomerase 2-alpha; assay: Inhibition of purified human topoisomerase 2-mediated relaxation of supercoiled pBR322 DNA at 50 uM incubated for 30 mins by agarose gel electrophoresis; outline: as §2
Escherichia coli = assay: Binding affinity to Escherichia coli pBR322 DNA assessed as intercalation of pBR322 DNA at 0.1 to 100 uM by fluorescence based ethidium bromide displacement assay
Outline: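 Increasing concentrations added to 20 nM pBR322 plasmid with 2.5 μM ethidium bromide in 10 mM HEPES pH 7.9, 100 mM KCl, 5 mM MgCl2, 0.1 mM EDTA. Fluorescence emission spectra recorded (excitation 510 nm, emission max 595 nm) at each concentration; mAMSA used as intercalating reference.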

SMILES | IC50 (A549) | inhibition [1] | IC50 (Raji) | IC50 (K562) | IC50 (HeLa) | inhibition [5] | inhibition [6] | inhibition (Escherichia coli) | Ratio IC50 (HL-60) | IC50 [2] | IC50 (HEK293) | IC50 [3] | IC50 [4]
CCN(CC)CCCCn1c(-c2c(N)n(C)c3nc(C#N)c(C#N)nc23)nc2ccccc21 | 13.1 µM | Active | 0.6 µM | 3.18 µM | 11.8 µM | – | – | – | 1.3 | 6.95 µM | 8.82 µM | 3.92 µM | 2.86 µM
CN(C)CCCn1c(N)c(-c2nc3ccccc3[nH]2)c2nc(C#N)c(C#N)nc21 | 10.4 µM | Active | 1.23 µM | 1.73 µM | 25.9 µM | inactive | – | – | 2.7 | 1.82 µM | 8.36 µM | 2.39 µM | 0.87 µM
CN(C)CCCCn1c(N)c(-c2nc3ccccc3s2)c2nc(C#N)c(C#N)nc21 | 35.8 µM | Active | 10.1 µM | 1.33 µM | 18.7 µM | – | – | – | 2.6 | 2.74 µM | 5.31 µM | 2.14 µM | 0.83 µM
CCN(CC)CCn1c(N)c(-c2nc3ccccc3[nH]2)c2nc(C#N)c(C#N)nc21 | > 50 µM | – | 8.95 µM | 2.49 µM | 11.6 µM | inactive | inactive | – | 3.8 | 25.4 µM | 12.2 µM | 7.15 µM | 1.88 µM
CN(C)CCn1c(N)c(-c2nc3ccccc3[nH]2)c2nc(C#N)c(C#N)nc21 | > 50 µM | – | 8.32 µM | 6.34 µM | 8.88 µM | inactive | inactive | – | 1.7 | 43.5 µM | 9.73 µM | 3.78 µM | 2.22 µM
CCN(CC)CCCn1c(N)c(-c2nc3ccccc3n2C)c2nc(C#N)c(C#N)nc21 | 10.7 µM | Active | 2.22 µM | 3.27 µM | 12.4 µM | – | – | – | 1.6 | 6.75 µM | 7.24 µM | 4.47 µM | 2.81 µM
CN(C)CCCn1c(N)c(-c2nc3ccccc3o2)c2nc(C#N)c(C#N)nc21 | 7.17 µM | Active | 1.94 µM | 5.9 µM | 11.2 µM | – | – | – | 3.3 | 5.64 µM | 5.88 µM | 1.31 µM | 0.39 µM
N#Cc1nc2c(-c3nc4ccccc4[nH]3)c(N)n(CCCN3CCCCC3)c2nc1C#N | 6.11 µM | – | 3.38 µM | 3.46 µM | 6.68 µM | inactive | inactive | – | 0.6 | 6.23 µM | 6.72 µM | 1.01 µM | 1.68 µM
COc1cc(NS(C)(=O)=O)ccc1Nc1c2ccccc2nc2ccccc12 | – | – | – | – | – | – | – | Active | – | – | – | – | –
CN(C)CCCCn1c(N)c(-c2nc3ccccc3n2C)c2nc(C#N)c(C#N)nc21 | 6.15 µM | Active | 0.32 µM | 1.45 µM | 0.46 µM | – | – | – | 3.5 | 1.79 µM | 3.87 µM | 2.58 µM | 0.74 µM
CCCCn1c(N)c(-c2nc3ccccc3[nH]2)c2nc(C#N)c(C#N)nc21 | > 50 µM | – | > 50 µM | > 50 µM | > 50 µM | inactive | inactive | – | – | > 50 µM | > 50 µM | > 50 µM | > 50 µM

Further compounds by falling IC50 (A549), results first:

IC50 (A549) | inhibition [1] | IC50 (Raji) | IC50 (K562) | IC50 (HeLa) | inhibition [5] | inhibition [6] | inhibition (Escherichia coli) | SMILES | Ratio IC50 (HL-60) | IC50 [2] | IC50 (HEK293) | IC50 [3] | IC50 [4]
40.5 µM | – | > 50 µM | 6.55 µM | > 50 µM | inactive | – | – | CN1CCN(CCn2c(N)c(-c3nc4ccccc4[nH]3)c3nc(C#N)c(C#N)nc32)CC1 | 1.5 | 9.11 µM | 10.9 µM | 6.49 µM | 4.3 µM
25.3 µM | Active | 1.87 µM | 1.8 µM | 3.15 µM | inactive | – | – | CCN(CC)CCCn1c(N)c(-c2nc3ccccc3[nH]2)c2nc(C#N)c(C#N)nc21 | 2.5 | 28.9 µM | 7.87 µM | 1.82 µM | 0.73 µM
11.7 µM | Active | 0.94 µM | 3.56 µM | 4.32 µM | – | – | – | CN(C)CCCn1c(N)c(-c2nc3ccccc3n2C)c2nc(C#N)c(C#N)nc21 | 5.3 | 3.67 µM | 8.41 µM | 11.3 µM | 2.12 µM
11.2 µM | Active | 1.07 µM | 11.3 µM | 10.1 µM | – | – | – | CN(C)CCCCn1c(-c2c(N)n(C)c3nc(C#N)c(C#N)nc23)nc2ccccc21 | 1.2 | 6.48 µM | 7.13 µM | 2.81 µM | 2.27 µM
9.39 µM | Active | 2.61 µM | 1.98 µM | 6.42 µM | – | – | – | CCN(CC)CCCCn1c(N)c(-c2nc3ccccc3o2)c2nc(C#N)c(C#N)nc21 | 3.8 | 2.71 µM | 3.96 µM | 1.72 µM | 0.45 µM
8.87 µM | Active | 2.99 µM | 1.8 µM | 0.72 µM | – | – | – | CN(C)CCCn1c(N)c(-c2nc3ccccc3s2)c2nc(C#N)c(C#N)nc21 | 2.5 | 2.93 µM | 4.29 µM | 1.31 µM | 0.51 µM
5.75 µM | – | 2.62 µM | 1.26 µM | 15.6 µM | inactive | inactive | – | CN1CCN(CCCn2c(N)c(-c3nc4ccccc4[nH]3)c3nc(C#N)c(C#N)nc32)CC1 | 4.4 | 4.52 µM | 6.26 µM | 3.32 µM | 0.75 µM
5.47 µM | Active | 9.2 µM | 1.38 µM | 1.95 µM | – | – | – | CN(C)CCCCn1c(N)c(-c2nc3ccccc3o2)c2nc(C#N)c(C#N)nc21 | 1.5 | 6.13 µM | 6.24 µM | 0.96 µM | 0.64 µM
1.72 µM | Active | 0.92 µM | 1.01 µM | 1.61 µM | – | – | – | CCN(CC)CCCCn1c(N)c(-c2nc3ccccc3n2C)c2nc(C#N)c(C#N)nc21 | 2.5 | 2.89 µM | 3.16 µM | 1.73 µM | 0.7 µM
